# Assay results taken from paper PMC9925696 (Neuro-Oncology, 2022).
# “Also recorded” adds a separate entry of the source. Marks after values point to notes of the source that are not given here.
# How the values were obtained:
# [1] = Plasma pharmacokinetics of DS-1001; assay type: in vivo, human; details: for Increase in Cmax and AUC0-8 h with dose: day 1 and day 8 of cycle 1
# [2] = mice, preclinical; cited from earlier work
# [3] = test system: D-2-hydroxyglutarate (D-2-HG); assay: D-2-HG concentration in resected tumor tissue; assay type: in vivo, human
# In short: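 Patients with IDH1-R132 glioma who were scheduled for salvage surgery after progression took the oral test compound twice daily until surgery. Tumor was resected on the day of surgery, homogenized in 0.1 w/v% bovine serum albumin solution, and derivatized with diacetyl-l-tartaric anhydride. D-2-HG was then quantified by LC-MS/MS against a commercial D-2-HG reference standard. On-treatment values were compared with matched archived frozen tumor from previous surgery, where available.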
# [4] = test system: orthotopic patient-derived xenograft model; details: continuous administration, preclinical; cited from earlier work
# [5] = DS-1001 concentration in resected tumor tissue, plasma and CSF; assay type: in vivo, human; details: for DS-1001 concentration in resected tumor tissue: free form
# In short: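 Drug levels were measured by validated LC-MS/MS and expressed as the free form. CSF was collected at screening and on cycle 1 day 15 (±3 days). Resected tumor and matched plasma were taken on the day of salvage surgery, after oral twice-daily dosing continued until surgery. Where a patient gave several tumor samples, the range is given. The brain/plasma ratio used the matched plasma sample.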
# [6] = test system: recurrent/progressive IDH1-mutant (R132) glioma; assay: Tumor response by RANO / RANO-LGG, PFS, treatment duration; assay type: in vivo, human; details: for Duration of CR: still on treatment
# In short: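 MRI was performed every 6 weeks. Investigators classed tumors at enrollment as contrast-enhancing (assessed by RANO) or non-enhancing (assessed by RANO-LGG). Longest and orthogonal diameters were measured on the largest FLAIR/T2 slice. Best overall response required a confirmatory scan at least 4 weeks later. ORR counted CR, PR and MR. PFS ran from first dose to progression or death. Dosing was oral twice daily, continued until progression or intolerable toxicity.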
# Safety evaluation = assay type: in vivo, human
# In short: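 Adults (≥20 years) with recurrent/progressive grade 2-4 IDH1-R132 glioma received oral twice-daily dosing in 21-day cycles at 125-1400 mg (six levels). Escalation used a modified continual reassessment method (Bayesian logistic regression, overdose control) with cohorts of 3-6 patients and DLT assessment over the 21-day cycle. TEAEs were recorded up to 28 days after the last dose, graded by CTCAE v4.0 and counted once per patient at worst severity. LVEF was monitored by echocardiography or MUGA.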
# [7] = Patient #003, 500 mg bid, 16.9 h after last dose
# [8] = Patient #006, 700 mg bid, 7.2 h after last dose
# [9] = 12 non-enhancing tumors, RANO-LGG
# [10] = non-enhancing (n = 12), RANO-LGG
structure (smiles),measurement,setting,value
Cc1cn(C(=O)c2c(-c3c(Cl)cc(Cl)cc3Cl)noc2C(C)(C)F)c2cccc(/C=C/C(=O)O)c12 [DS-1001],Increase in Cmax and AUC0-8 h with dose,[1]; 125 to 700 mg bid,approximately dose-proportional
same,Increase in Cmax and AUC0-8 h with dose,[1]; 700 to 1400 mg bid,less than dose-proportional
same,Median Tmax across dose range,"[1]; day 1 of cycle 1, 125-1400 mg bid",2 to 6 h
same,Median Tmax across dose range,"[1]; day 8 of cycle 1, 125-1400 mg bid",2 to 4 h
same,Steady-state levels achieved (plasma trough plateau),"[1]; most dose levels, except 1400 mg bid, data not shown",≤ 4 days
same,Distribution to the brain,[2],good distribution to the brain
same,D-2-HG in on-treatment tumor tissue versus pre-treatment samples,[3]; 125 mg bid,significantly lower levels of D-2-HG compared with the pre-treatment samples
same,D-2-HG in on-treatment tumor tissue versus archived samples,"[3]; seven on-treatment samples, 125-700 mg bid",significantly lower amount of D-2-HG compared with pre-study archived samples; also recorded: extremely low compared with matched archived samples; also recorded: lower than archived samples; also recorded: significantly low levels of D-2-HG
same,D-2-HG,[4],D-2-HG reduction
same,Tumor growth,[4],Tumor growth inhibition
same,Brain/plasma concentration ratio,[5]; [7],0.77
same,DS-1001 concentration in resected tumor tissue,[5]; [7],5720 ng/g tissue
same,Brain/plasma concentration ratio,"[5]; Patient #004, 500 mg bid, 4.1, 4.2 h after last dose",0.19
same,Brain/plasma concentration ratio,[5]; [8],0.58
same,DS-1001 concentration in resected tumor tissue,[5]; [8],6130 ng/g tissue
same,DS-1001 in CSF,[5]; day 15 of cycle 1,appeared in CSF
same,Brain / tumor distribution of DS-1001,"[5]; resected tumor samples, salvage surgery",favorable brain distribution; also recorded: a high drug concentration was detected in all resected tumor samples
same,Response by 1p/19q codeletion status,[6]; 1p/19q-codeleted vs non-codeleted,Measurable response was observed in both 1p/19q-codeleted and non-codeleted cases
same,Number of MRs,[6]; [9],3
same,Number of PRs,[6]; [9],1
same,Number of CRs,"[6]; 35 enhancing tumors, RANO",2
same,Number of PRs,"[6]; 35 enhancing tumors, RANO",4
same,Median response duration,[6]; both lesion types,has not been reached
same,Doses at which responses were observed,[6]; data limited,≥ 125 mg bid
same,Confirmed best overall response: complete response,"[6]; enhancing (n = 35), RANO",2 (5.7) n (%)
same,Confirmed best overall response: partial response,"[6]; enhancing (n = 35), RANO",4 (11.4) n (%)
same,Confirmed best overall response: progressive disease,"[6]; enhancing (n = 35), RANO",17 (48.6) n (%)
same,Confirmed best overall response: stable disease,"[6]; enhancing (n = 35), RANO",11 (31.4) n (%)
same,Objective response rate,"[6]; enhancing (n = 35), RANO",6 (17.1) n (%)
same,Confirmed best overall response: not evaluated,"[6]; enhancing (n = 35), treatment discontinued before first response assessment",1 (2.9)^b n (%)
same,Median progression-free survival,"[6]; enhancing glioma cohort, all doses, 95% CI 6.1 to 17.7 weeks",10.4 weeks
same,Median progression-free survival,"[6]; enhancing glioma cohort, 95% CI 6.1 to 17.7 months (abstract)",10.4 months
same,Patients with tumor measurements decreased from baseline,"[6]; enhancing tumors, 15 of 35",42.9%
same,Objective response rate,"[6]; enhancing tumors, RANO",17.1%
same,Confirmed best overall response: not evaluated,[6]; non-enhancing (n = 12),0 (0.0) n (%)
same,Confirmed best overall response: complete response,[6]; [10],0 (0.0) n (%)
same,Confirmed best overall response: minor response,[6]; [10],3 (25.0) n (%)
same,Confirmed best overall response: partial response,[6]; [10],1 (8.3) n (%)
same,Confirmed best overall response: progressive disease,[6]; [10],0 (0.0) n (%)
same,Confirmed best overall response: stable disease,[6]; [10],8 (66.7) n (%)
same,Objective response rate,[6]; [10],4 (33.3) n (%)
same,Median progression-free survival,"[6]; non-enhancing glioma cohort, 95% CI 24.1 to not reached",not reached
same,Patients with tumor measurements decreased from baseline,"[6]; non-enhancing tumors, 11 of 12",91.7%
same,Objective response rate,"[6]; non-enhancing tumors, RANO-LGG",33.3%
same,Duration of CR,[6]; patient with IDH1-mutant anaplastic oligodendroglioma,approximately 95 weeks
same,Duration of CR,"[6]; patient with astrocytoma (IDH-mutant, grade 4)",approximately 174 weeks
same,Patients with at least 1 AE of any grade or causality,Safety evaluation; 45 of 47,95.7%
same,Tolerability / safety profile,Safety evaluation; 125-1400 mg bid oral,well tolerated; also recorded: favorable safety profile
same,Maximum tolerated dose (MTD),"Safety evaluation; 125-1400 mg bid oral, highest dose level 1400 mg bid",not reached
same,"Alanine aminotransferase increased, all grades",Safety evaluation; N = 47,4 (8.5) n (%)
same,"Alanine aminotransferase increased, grade 3",Safety evaluation; N = 47,3 (6.4) n (%)
same,"All AEs, grade 3",Safety evaluation; N = 47,20 (42.6) n (%)
same,"Alopecia, all grades",Safety evaluation; N = 47,13 (27.7) n (%)
same,"Alopecia, grade 3",Safety evaluation; N = 47,0 n (%)
same,"Arthralgia, all grades",Safety evaluation; N = 47,13 (27.7) n (%)
same,"Arthralgia, grade 3",Safety evaluation; N = 47,1 (2.1) n (%)
same,"Aspartate aminotransferase increased, all grades",Safety evaluation; N = 47,3 (6.4) n (%)
same,"Aspartate aminotransferase increased, grade 3",Safety evaluation; N = 47,2 (4.3) n (%)
same,"Back pain, all grades",Safety evaluation; N = 47,10 (21.3) n (%)
same,"Back pain, grade 3",Safety evaluation; N = 47,0 n (%)
same,"Decreased appetite, all grades",Safety evaluation; N = 47,5 (10.6) n (%)
same,"Decreased appetite, grade 3",Safety evaluation; N = 47,0 n (%)
same,"Diarrhea, all grades",Safety evaluation; N = 47,22 (46.8) n (%)
same,"Diarrhea, grade 3",Safety evaluation; N = 47,2 (4.3) n (%)
same,Dose interruption due to arthralgia,Safety evaluation; N = 47,10.6%
same,Dose interruption due to neutrophil count decreased,Safety evaluation; N = 47,12.8%
same,Dose reduction associated with alanine aminotransferase increased,Safety evaluation; N = 47,4.3%
same,Dose reduction associated with arthralgia,Safety evaluation; N = 47,10.6%
same,Dose reduction associated with back pain,Safety evaluation; N = 47,6.4%
same,Dose reduction associated with neck pain,Safety evaluation; N = 47,2.1%
same,Dose reduction associated with neutrophil count decreased,Safety evaluation; N = 47,6.4%
same,Dose reduction associated with white blood cell count decreased,Safety evaluation; N = 47,4.3%
same,"Dry skin, all grades",Safety evaluation; N = 47,10 (21.3) n (%)
same,"Dry skin, grade 3",Safety evaluation; N = 47,0 n (%)
same,"Feces soft, all grades",Safety evaluation; N = 47,6 (12.8) n (%)
same,"Feces soft, grade 3",Safety evaluation; N = 47,0 n (%)
same,Grade 4 or 5 AEs or serious drug-related AEs,Safety evaluation; N = 47,No grade 4 or 5 AEs or serious drug-related AEs were reported
same,"Headache, all grades",Safety evaluation; N = 47,11 (23.4) n (%)
same,"Headache, grade 3",Safety evaluation; N = 47,1 (2.1) n (%)
same,"Hypophosphatemia, all grades",Safety evaluation; N = 47,2 (4.3) n (%)
same,"Hypophosphatemia, grade 3",Safety evaluation; N = 47,2 (4.3) n (%)
same,"Nasopharyngitis, all grades",Safety evaluation; N = 47,7 (14.9) n (%)
same,"Nasopharyngitis, grade 3",Safety evaluation; N = 47,0 n (%)
same,"Nausea, all grades",Safety evaluation; N = 47,12 (25.5) n (%)
same,"Nausea, grade 3",Safety evaluation; N = 47,0 n (%)
same,"Neutrophil count decreased, all grades",Safety evaluation; N = 47,7 (14.9) n (%)
same,"Neutrophil count decreased, grade 3",Safety evaluation; N = 47,6 (12.8) n (%)
same,Patients with TEAEs associated with dose reduction,Safety evaluation; N = 47,27.7%
same,Patients with at least 1 dose interruption due to TEAEs,Safety evaluation; N = 47,57.4%
same,Patients with at least 1 grade 3 AE (TEAE),Safety evaluation; N = 47,42.6%
same,"Pruritus, all grades",Safety evaluation; N = 47,14 (29.8) n (%)
same,"Pruritus, grade 3",Safety evaluation; N = 47,0 n (%)
same,"Rash, all grades",Safety evaluation; N = 47,11 (23.4) n (%)
same,"Rash, grade 3",Safety evaluation; N = 47,0 n (%)
same,"Skin hyperpigmentation, all grades",Safety evaluation; N = 47,25 (53.2) n (%)
same,"Skin hyperpigmentation, grade 3",Safety evaluation; N = 47,0 n (%)
same,"Vomiting, all grades",Safety evaluation; N = 47,9 (19.1) n (%)
same,"Vomiting, grade 3",Safety evaluation; N = 47,0 n (%)
same,"White blood cell count decreased, all grades",Safety evaluation; N = 47,3 (6.4) n (%)
same,"White blood cell count decreased, grade 3",Safety evaluation; N = 47,3 (6.4) n (%)
same,"Alanine aminotransferase increased, grade 3","Safety evaluation; N = 47, text",6.4%
same,"Alopecia, any grade","Safety evaluation; N = 47, text",27.7%
same,"Arthralgia, any grade","Safety evaluation; N = 47, text",27.7%
same,"Aspartate aminotransferase increased, grade 3","Safety evaluation; N = 47, text",4.3%
same,"Back pain, any grade","Safety evaluation; N = 47, text",21.3%
same,"Diarrhea, any grade","Safety evaluation; N = 47, text",46.8%
same,"Diarrhea, grade 3","Safety evaluation; N = 47, text",4.3%
same,"Dry skin, any grade","Safety evaluation; N = 47, text",21.3%
same,"Headache, any grade","Safety evaluation; N = 47, text",23.4%
same,"Hypophosphatemia, grade 3","Safety evaluation; N = 47, text",4.3%
same,"Nausea, any grade","Safety evaluation; N = 47, text",25.5%
same,"Neutrophil count decreased, grade 3","Safety evaluation; N = 47, text",12.8%
same,"Pruritus, any grade","Safety evaluation; N = 47, text",29.8%
same,"Rash, any grade","Safety evaluation; N = 47, text",23.4%
same,"Skin hyperpigmentation, any grade","Safety evaluation; N = 47, text",53.2%
same,"White blood cell count decreased, grade 3","Safety evaluation; N = 47, text",6.4%
same,Dose-limiting toxicity (DLT),Safety evaluation; at 1000 mg bid,"One DLT, grade 3 white blood cell count decreased"
same,Dose modification due to pain,Safety evaluation; doses ≤250 mg bid,no dose modification due to pain
same,Dose modification due to pain,Safety evaluation; doses ≥500 mg bid,most patients who received long-term administration of DS-1001 required dose modifications due to episodes of pain
same,Discontinued due to an AE (alanine aminotransferase increased),Safety evaluation; of 39 patients who discontinued,1 patients
same,"All AEs, all grades",Safety evaluation; safety analysis set N = 47,45 (95.7) n (%)
